Shown are actives, neighbours in structure and some others; about 2.6% of the full set was active somewhere.
SENP7 inh: SENP7 protease inhibition; recombinant SENP7, Z-RLRGG-aminoluciferin luminescence, 40 min; Q9BQF6; inhibition, % at 5 µM; 330,000 tested, 1.5% active;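 active = inhibition above about 50% at the single test dose, limit read from the data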;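 note: plate controls were DMSO with enzyme for no effect and no enzyme buffer wells for full effect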
Platelet DG rel: modulates dense granule release in human platelets; human platelet-rich plasma, SFLLRN dense granule ATP release, luminescence; inhibition, %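 (compounds screened at 7.5 µM in platelet-rich plasma)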; 300,000 tested, 0.22% active; AID 1663;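 active = mean replicate score, as percent of positive control, at or above 50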
SENP1 inh: blocks the human SENP1 SUMO protease catalytic domain; Q9P0U3; recombinant SENP1 catalytic domain, CyPet-SUMO1-YPet FRET cleavage; inhibition, % at 10 µM; 360,000 tested, 0.21% active; AID 624204;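 active = inhibition at least 30% at 10 µM, raw YFP signal under a set limit, fluorescence ratio 0.5 to 1.5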;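 note: 0% = enzyme with DMSO and 100% = no enzyme wells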
Target sequence (Q9P0U3 419-644 limits assumed): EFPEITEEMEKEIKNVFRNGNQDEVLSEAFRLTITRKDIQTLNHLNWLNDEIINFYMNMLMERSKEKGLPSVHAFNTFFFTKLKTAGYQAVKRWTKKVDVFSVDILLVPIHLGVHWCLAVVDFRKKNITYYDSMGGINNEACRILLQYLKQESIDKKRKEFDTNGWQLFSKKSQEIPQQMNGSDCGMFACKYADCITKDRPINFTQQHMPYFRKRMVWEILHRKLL
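Test system: hSENP1 catalytic domain, recombinant; Amount: 20 pM final SENP1 enzyme; Medium: Tris pH 8 buffer plus EDTA, NaCl, BME, BSA, NP40, catalase; Schedule: 50 min enzyme reaction, room temperature, light-protected; Technique: FRET fluorescence in CFP and YFP emission channels; Controls: no-enzyme wells low, DMSO-plus-enzyme wells high control.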
SENP8 block-1: inhibitors of human SENP8 protease; AID 602440; 360,000 tested, 0.64% active; inhibition, % at 20 µM; recombinant SENP8, Nedd8 substrate fluorescence; Q96LD8; in the data active = inhibition mostly above about 40%, no sharp cut-off; inactive = mostly below about 27%
SENP6 block: SENP6 protease inhibition | Q9GZR1 | Recombinant SENP6 catalytic domain, aminoluciferin luminescence | inhibition, % at 10 µM | 330,000 tested, 1.8% active | AID 2599;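 active = inhibition above about 50% at the single tested dose, limit read from the data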;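 note: plate controls were DMSO wells with enzyme for no effect and DMSO wells lacking enzyme for full effect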
Target sequence (Q9GZR1 628-1112 limits assumed): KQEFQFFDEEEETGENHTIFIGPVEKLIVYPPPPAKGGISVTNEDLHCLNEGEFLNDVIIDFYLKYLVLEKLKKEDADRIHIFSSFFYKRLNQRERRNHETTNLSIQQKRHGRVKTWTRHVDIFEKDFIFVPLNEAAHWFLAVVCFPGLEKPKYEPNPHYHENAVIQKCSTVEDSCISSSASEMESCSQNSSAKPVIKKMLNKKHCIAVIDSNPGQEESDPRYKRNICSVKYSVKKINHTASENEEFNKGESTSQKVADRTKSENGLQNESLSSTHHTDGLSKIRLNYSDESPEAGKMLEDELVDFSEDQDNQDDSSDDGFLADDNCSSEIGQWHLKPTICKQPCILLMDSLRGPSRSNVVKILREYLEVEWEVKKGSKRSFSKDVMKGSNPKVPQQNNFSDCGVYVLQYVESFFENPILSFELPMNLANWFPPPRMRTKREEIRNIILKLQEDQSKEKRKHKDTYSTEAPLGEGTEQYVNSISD
SENP8 block-2: blocks the human protease SENP8; Q96LD8; purified SENP8, Z-RLRGG-aminoluciferin cleavage, luminescence; inhibition, % at 10 µM; 330,000 tested, 1.2% active; in the data active = inhibition above about 50%
SENP8 conf: human SENP8 inhibition, confirmed. Recombinant SENP8, Z-RLRGG-aminoluciferin luminescence, 60 min. 6,200 tested, 40% active. shares compounds with SENP7 inh. AID 488912. inhibition, % at 12.5 µM;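 active = mean inhibition across replicates above about 50%, limit read from the data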
SENP6 conf: confirmation of human SENP6 protease inhibitors; shares compounds with SENP7 inh; AID 488915; 6,200 tested, 58% active; recombinant SENP6, Z-RLRGG-aminoluciferin luminescence; inhibition, % at 12.5 µM
SENP7 confirm: confirmation of human SENP7 protease inhibitors; shares compounds with SENP7 inh; recombinant SENP7, Z-RLRGG-aminoluciferin luminescence, 40 min; inhibition, % at 12.5 µM; 6,200 tested, 69% active; AID 488917
Casp3 SENP sel: inhibits human caspase-3 in SENP selectivity test. shares compounds with SENP7 inh. purified caspase-3, Z-DEVD-aminoluciferin luminescence, 60 min. inhibition, % at 12.5 µM. 6,200 tested, 60% active. AID 488918;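 active = mean inhibition above about 50%, limit read from the data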;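 note: plate controls were enzyme with DMSO for no effect and wells without caspase-3 for full effect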
SENP luc ctr: luminescence interference (SENP counter-screen) | 6,200 tested, 39% active | shares compounds with SENP7 inh | AID 488919 | inhibition, % at 12.5 µM | Pre-incubated SENP8/Z-RLRGG-aminoluciferin, luciferase luminescence interference;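 active = mean inhibition above about 50% when retested at one dose, limit read from the data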;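 note: plate controls were DMSO wells with completed reaction for no effect and substrate without enzyme for full effect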
An asterisk follows results filed as active; . = no result shown.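 Rule for the calls, unless noted: active = mean inhibition above about 50% in the one-dose retest (limit read from the data); inactive = the rest.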

SMILES | SENP7 inh | Platelet DG rel | SENP1 inh | SENP8 block-1 | SENP6 block | SENP8 block-2 | SENP8 conf | SENP6 conf | SENP7 confirm | Casp3 SENP sel | SENP luc ctr
CCOC(=O)C1(C)NC(c2cccs2)C2C(=O)N(c3ccc(OC)cc3)C(=O)C21 (stereo unspecified) | 6 | -3 | 0 | 0 | 6 | 6 | . | . | . | . | .
CC1CN(C(=O)COC(=O)Cc2ccc(Cl)cc2)CC(C)O1 (stereo unspecified) | -7 | . | 1 | 8 | -9 | -16 | . | . | . | . | .
CCOC(=O)c1cccc(C2=CC(=O)C[C@H](c3ccc(OC)c(OC)c3)C2)c1 | -2 | . | 2 | 10 | -24 | 16 | . | . | . | . | .
COc1cc(C(=O)N=c2sc3c(C)ccc(OC)c3n2C)cc(OC)c1OC | 77* | 1 | 1 | -397 | 24 | 8 | 7 | 6 | 23 | 0 | -11
COc1ccc(C(=O)OC2C(OC)OCC(O)C2O)cc1 (stereo unspecified) | . | . | 1 | 8 | . | . | . | . | . | . | .
COc1cccc(C(=O)COC(=O)c2cccs2)c1 | 86* | 13 | 3 | 8 | 84* | 77* | 1 | 81* | 97* | 84* | 82*
COc1ccc2c(c1)C(C)(Cc1ccc(C(=O)c3ccccc3)cc1)C(=O)N2 (stereo unspecified) | . | . | 2 | 9 | . | . | . | . | . | . | .
CC(=O)N1CCc2cc([N+](=O)[O-])ccc21 | . | . | 2 | 31 | . | . | . | . | . | . | .
CCC(=O)Oc1ccc2c(c1)O/C(=C\c1ccco1)C2=O | -7 | 2 | -38 | -225 | -3 | -5 | . | . | . | . | .
CC(=O)NC1=C(N(C)C2CCS(=O)(=O)C2)C(=O)c2ccccc2C1=O (stereo unspecified) | 25 | -3 | -3 | 66* | 67* | 28 | 45 | 74* | 42 | 4 | -3
CCN(CC)C(=O)C1=C(C)N(Cc2ccc(OC)cc2)C(=O)C(CC(=O)NC2CCCCC2)C1 (stereo unspecified) | . | . | 0 | 13 | . | . | . | . | . | . | .
COc1ccc(C)cc1Nc1n[n+](-c2ccccc2)c(-c2ccc(SC)cc2)s1 | 14 | -4 | 1 | -11 | 69* | 60* | 5 | 66* | 89* | 78* | 70*
COc1ccc(-c2ccc(SCC(=O)N3CC(=O)Nc4ccccc43)nn2)cc1 | 3 | 1 | 3 | 3 | -15 | 3 | . | . | . | . | .
O=C(Nc1ccc(C(=O)N2CCCCC2)cc1)c1cccs1 | 60* | 10 | 0 | 10 | 66* | 47 | 48 | 47 | 78* | 83* | 59*
O=C(O)c1cc(N/N=C/c2ccc(OCc3ccccc3)cc2)ccc1Cl | 30 | -2 | -1 | -8 | 56* | 72* | 60* | 54* | 74* | 15 | 69*
C[C@H]1CN([C@@H](C)CO)C(=O)c2cccc(NC(=O)c3nc4ccccc4s3)c2O[C@H]1CN(C)C(=O)Nc1ccc(F)cc1 | 10 | . | 2 | -24 | 6 | -3 | . | . | . | . | .
COc1ccc2[nH]c3c(=O)n(Cc4ccc(C(=O)N5CCC(C(N)=O)CC5)cc4)c(=S)[nH]c3c2c1 | 57* | 0 | 1 | -300 | 69* | 67* | 73* | 72* | 87* | 68* | 41
CC(C)n1nc(C(=O)OCC(=O)NCCc2ccc(S(N)(=O)=O)cc2)c2ccccc2c1=O | . | . | 0 | -1 | . | . | . | . | . | . | .
Cc1ccnc(NC(=O)c2ccc(Cl)s2)c1 | 72* | -6 | 2 | 6 | 76* | 67* | 76* | 75* | 93* | 86* | 77*
CCN(Cc1ccccc1)c1ccc(/C=C(\C#N)c2ccccn2)cc1 | 35 | 8 | -26 | 4 | 43 | 7 | . | . | . | . | .
N#CC1=C2C=Cc3ccccc3N2CCCC1=O | 49 | 0 | -68 | -18 | 52* | 14 | 36 | 36 | 76* | 68* | 9
O=C(Nc1nnc(-c2ccc(F)cc2)o1)c1ccc(S(=O)(=O)N2CCOCC2)cc1 | -9 | 10 | 1 | 5 | -7 | -6 | . | . | . | . | .
O=C(COC(=O)c1ccc([N+](=O)[O-])s1)c1ccc[nH]1 | 6 | . | 2 | 34 | 35 | 57* | 29 | 79* | 24 | 19 | -8
CSc1nc2ncncc2[nH]1 | . | . | 2 | 11 | . | . | . | . | . | . | .
CC(=O)Nc1nc2ccc(-c3nc4ccccc4o3)cc2s1 | 64* | -2 | -56 | -495 | -2 | 24 | 20 | 16 | 20 | 12 | -3
SMILES | SENP7 inh | Platelet DG rel | SENP1 inh | SENP8 block-1 | SENP6 block | SENP8 block-2 | SENP8 conf | SENP6 conf | SENP7 confirm | Casp3 SENP sel | SENP luc ctr
O=C(O)/C=C/c1cccc2c1OCCO2 | 5 | -8 | 0 | 10 | 5 | -4 | . | . | . | . | .
O=C1CC(c2ccc3c(c2)OCCO3)Oc2ccc([N+](=O)[O-])cc21 (stereo unspecified) | 98* | 13 | 0 | 20 | 99* | 96* | 44 | 98* | 101* | 51* | 20
COc1ccc(NC(=O)c2ccc(N3CCCC3=O)cc2)cc1Cl | 54* | . | 0 | 5 | 24 | -8 | -6 | -1 | 4 | 6 | 0
Cc1ccc(Nc2nc3ccccc3s2)c(C)c1 | 79* | 0 | 1 | 17 | 7 | 62* | 77* | 73* | 91* | 54* | 67*
Cc1cccn2cc(-c3ccc(F)cc3)nc12 | 91* | -1 | 1 | -113 | 93* | 78* | 12 | 87* | 99* | 90* | 82*
Cc1cccc(OCC(=O)NCCNC(=O)c2ccccn2)c1 | 5 | 4 | 0 | 10 | -4 | 7 | . | . | . | . | .
CSc1ncccc1C(=O)N1CCCC(CCC(=O)NCc2ccc(F)c(F)c2)C1 (stereo unspecified) | 1 | -13 | 0 | 10 | -13 | -9 | . | . | . | . | .
Cc1c(C(=O)Nc2nc3ccccc3[nH]2)oc2ccccc12 | 57* | 8 | -11 | -156 | 69* | 38 | -27 | 60* | 89* | 65* | 7
CC(C)(C)OC(=O)NCCC(=O)N/N=C/c1cccc2cccnc12 | 8 | 0 | 1 | 22 | -13 | -3 | . | . | . | . | .
O=C(Nc1cccc(O)c1)c1cc(-c2ccccc2Cl)on1 | 95* | 34 | -1 | 3 | 97* | 93* | 11 | 94* | 101* | 87* | 94*
Cc1cccc(/C=N/NC(=O)c2ccc3c(c2)OCCO3)c1O | 97* | 38 | -5 | 11 | 94* | 94* | 96* | 98* | 103* | 94* | 66*

Compound activity: PubChem BioAssay, several laboratories
